14 molecules from ChEMBL document CHEMBL3822361, “Novel 1,6-naphthyridin-2(1H)-ones as potential anticancer agents targeting Hsp90” (Eur J Med Chem, 2016) can be followed below.

pIC50: −log10 of the molar value. Active and inactive are the calls of the source. The rule behind the calls is not given here.

The test system of data set [1] is MCF7. In words: Antiproliferative activity against human MCF7 cells measured after 48 hrs by MTT assay. It is filed as functional, cell-based. The settings on record: MCF7, 48 h. A digest of the protocol:
(§1)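 Cells grown in DMEM with 2 mM L-glutamine, penicillin/streptomycin and 5% FBS at 37 °C, 5% CO2; seeded 6000/well in 96-well plates, attached 24 h. Compounds added over a concentration range in DMSO (1% final), 48 h. MTT (2.5 mg/mL in PBS) added for 3.5 h, formazan dissolved in DMSO, OD 570 nm. Growth relative to 1% DMSO; IC50 from separate triplicate experiments.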
(In general: Formazan colour is commonly taken as a measure of viable cells.)

In data set [2] the test system is MDA-MB-468. The data set is described as follows: Antiproliferative activity against human MDA-MB-468 cells measured after 48 hrs by MTT assay. The data set is classed as functional, cell-based. The settings on record: MDA-MB-468, 48 h. A digest of the protocol: as §1
The test system of data set [3] is MCF7. In words: Effect on HSP90 level in human MCF7 cells at 1.5 times IC50 measured after 48 hrs by western blot analysis. It is filed as cell-based. Particulars: mcf7, 48 h. The procedure, abridged: (§2)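 Cells seeded in 6-well plates, 24 h at 37 °C, 5% CO2, then exposed 48 h to compound or 17-AAG in DMSO (1% final) or to vehicle. Lysed 2 h on ice in buffer with protease and phosphatase inhibitors, sonicated, protein measured by BCA. Equal protein run on SDS-PAGE, moved to PVDF, primary antibodies overnight at 4 °C, HRP secondary 1 h, ECL chemiluminescence.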
For orientation: A western blot detects proteins with antibodies after separation by electrophoresis.

Data set [4] relates to MDA-MB-468. The data set is described as follows: Effect on actin level in human MDA-MB-468 cells at 1.5 times IC50 measured after 48 hrs by western blot analysis. The data set is classed as cell-based. The settings on record: mda-mb-468, 48 h. A digest of the protocol: as §2
For data set [5], the system named is MDA-MB-468. The data set is described as follows: Effect on cell cycle distribution in human MDA-MB-468 cells assessed as accumulation at G2/M-phase at 2 uM measured after 48 hrs by propidium iodide staining-based flow cytometry. It is filed as functional. A digest of the protocol: (§3)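 MDA-MB-468 seeded 40,000/well in 24-well plates, 24 h at 37 °C, 5% CO2, then treated 48 h with compounds in DMSO (1% final). Cells trypsinized, washed in PBS, fixed in 70% ethanol, rehydrated in PBS, stained with propidium iodide in PBS. Phase distribution (G1, S, G2/M, polyploid, subG1) read by flow cytometry.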

In data set [6] the target is T1, Heat shock protein HSP90 (Homo sapiens) (UniProt P07900+P08238). The data set is described as follows: Inhibition of HSP90 in human MCF-7 cells assessed as ER-alpha protein degradation at 1.5 times IC50 measured after 48 hrs by western blot analysis.
Data set [7] concerns MDA-MB-468. In words: Effect on HSP90 level in human MDA-MB-468 cells at 1.5 times IC50 measured after 48 hrs by western blot analysis. The settings on record: mda-mb-468, 48 h. The data set is classed as cell-based. A digest of the protocol: as §2
In data set [8] the target is T1, Heat shock protein HSP90 (Homo sapiens). The data set is described as follows: Inhibition of HSP90 in human MCF7 cells assessed as Raf-1 protein degradation at 1.5 times IC50 measured after 48 hrs by western blot analysis. The data set is classed as cell-based. The procedure, abridged: as §2
In data set [9] the test system is MCF7. The data set is described as follows: Effect on actin level in human MCF7 cells at 1.5 times IC50 measured after 48 hrs by western blot analysis. It is filed as cell-based. The settings on record: mcf7, 48 h. A digest of the protocol: as §2
The target of data set [10] is T1, Heat shock protein HSP90 (Homo sapiens). The data set is described as follows: Inhibition of HSP90 in human MDA-MB-468 cells assessed as Raf-1 protein degradation at 1.5 times IC50 measured after 48 hrs by western blot analysis. It is filed as cell-based. A digest of the protocol:
as §2

In data set [11] the test system is MDA-MB-468. The data set is described as follows: Induction of apoptosis in human MDA-MB-468 cells at 2 uM measured after 48 hrs by Annexin V-FITC/propidium iodide staining-based flow cytometry. It is filed as functional, cell-based. The procedure, abridged:
(§4)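 Cells incubated 24 h at 37 °C, 5% CO2, then given compounds in DMSO (1% final) for 48 h. Floating and trypsinized adherent cells pooled, PBS-washed, stained with annexin V-FITC plus propidium iodide in binding buffer, 15 min on ice in the dark. Flow cytometry, ≥10 000 events per sample; annexin V-positive cells scored as apoptotic.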
In general terms: In flow cytometry, cells or beads pass a laser one at a time.

Data set [12] has as its target T1, Heat shock protein HSP90 (Homo sapiens). The data set is described as follows: Inhibition of HSP90 in human MCF7 cells assessed as ER-alpha protein degradation at 1.5 times IC50 measured after 48 hrs by western blot analysis. It is filed as cell-based. The procedure, abridged: as §2
The test system of data set [13] is MDA-MB-468. The data set is described as follows: Effect on cell cycle distribution in human MDA-MB-468 cells assessed as accumulation at G2/M-phase at 4 uM measured after 48 hrs by propidium iodide staining-based flow cytometry. The data set is classed as functional. The procedure, abridged:
as §3

Data set [14] concerns MDA-MB-468. The data set is described as follows: Induction of apoptosis in human MDA-MB-468 cells at 4 uM measured after 48 hrs by Annexin V-FITC/propidium iodide staining-based flow cytometry. It is filed as functional, cell-based. A digest of the protocol: as §4

Broadly, the pIC50 is −log10 of the IC50, conventionally taken in molar units. Low values mean a high IC50, high ones a low IC50. On to `CN(C)CCNc1cc2c(cn1)cc(NC(=O)/C=C/c1ccccc1)c(=O)n2C`, for which the results for the pIC50 in [1] and in data set [2] were 4.56 and 4.92, respectively.

Consider `Cn1c(=O)c(NC(=O)c2ccncc2)cc2cnc(NCCN3CCOCC3)cc21`, for which the results for the pIC50 in data set [1] and in data set [2] were 5.35 and below 4.00, respectively.

`CC(=O)Nc1cc2cnc(NCCN3CCOCC3)cc2n(C)c1=O`: the pIC50 in [1] and in data set [2] was below 4.00 in each case.

As for `CN(C)CCNc1cc2c(cn1)cc(NC(=O)c1ccc(Cl)cc1)c(=O)n2C`, the Activity result in [3], in [4], in data set [7] and in data set [9] was “Non-toxic” each time. Further, the negative-log IC50 (pIC50) in [1] is 5.51; in [2] it was 5.79. In addition, the result in data set [5] and in data set [11] was Active. Moreover, the inhibition result in data set [6], in data set [8], in data set [10] and in data set [12] was “Active” each time.

For the molecule `CN(C)CCNc1cc2c(cn1)cc(NC(=O)c1cc3ccccc3s1)c(=O)n2C`, the Activity result in data set [3], in data set [4], in data set [7] and in data set [9] was “Non-toxic” throughout. Moreover, the negative-log IC50 (pIC50) was 4.92 in data set [1] and 5.45 in data set [2]. In addition, the inhibition entry in data set [6], in data set [8], in [10] and in [12] was “inactive” each time. The outcome in data set [13] and in data set [14] was Active.

Consider `COc1ccc(C(=O)Nc2cc3cnc(N4CCN(C)CC4)cc3n(C)c2=O)cc1`, for which the results for the negative logarithm of the IC50 (pIC50) in data set [1] and in data set [2] were 4.45 and 4.90, respectively.

As to `Cn1c(=O)c(NC(=O)c2ccc(Cl)cc2)cc2cnc(NCCN3CCOCC3)cc21`, the pIC50 in [1] is 5.20; in data set [2], below 4.00.

As for `Cn1c(=O)c(NC(=O)/C=C/c2ccccc2)cc2cnc(NCCN3CCOCC3)cc21`, the negative logarithm of the IC50 (pIC50) in [1] and in data set [2] was below 4.00 each time.

For the molecule `CN(C)CCNc1cc2c(cn1)cc(NC(=O)c1ccncc1)c(=O)n2C`, the pIC50 in [1] is 4.44; in [2] it was 5.08.

`COc1ccc(C(=O)Nc2cc3cnc(NCCN(C)C)cc3n(C)c2=O)cc1`: the pIC50 is 4.43 in data set [1] and 4.80 in [2].

`Cn1c(=O)c(NC(=O)c2cc3ccccc3s2)cc2cnc(NCCN3CCOCC3)cc21`: the negative logarithm of the IC50 (pIC50) in [1] and in data set [2] was below 4.00 in each case.

As for `COc1cc(C(=O)Nc2cc3cnc(NCCN4CCOCC4)cc3n(C)c2=O)cc(OC)c1OC`, the pIC50 was 4.31 in data set [1] and below 4.00 in [2].

Regarding `CO[C@@H]1[C@@H](OC(N)=O)[C@@H](O)[C@H](Oc2ccc3c(O)c(NC(=O)c4ccc(O)c(CC=C(C)C)c4)c(=O)oc3c2C)OC1(C)C` [NOVOBIOCIN], the values for the pIC50 in data set [1] and in data set [2] were 3.53 and 3.47, respectively.

As to `CN(C)CCNc1cc2c(cn1)cc(NC(=O)c1ccccc1)c(=O)n2C`, the values for the pIC50 in data set [1] and in [2] were 4.45 and 4.74, respectively.
